CAL PDZ FP-1: CAL PDZ peptide-binding inhibitors, primary screen, biochemical, fluorescence polarization, Cer-tagged CAL PDZ, HTS; AID 504414, 2011; 330,000 compounds, 0.02% hits; inhibition, % at 20 µM; Golgi-associated PDZ and coiled-coil motif-containing protein (Homo sapiens), Q9HD26; purified CAL PDZ, TMR-peptide fluorescence polarization, 1 h;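 active = highest replicate inhibition of at least 40%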
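Test system: purified CerCALP PDZ construct; Compound dosing: one concentration, 20 µM compound; Also added: TMR-labelled reporter peptide T*-PRC34 bound in PDZ groove; Read-out: inhibition from polarization loss; Controls: unlabelled peptide and DMSO controls; Signal: FP readout, S and P plane fluorescence; Incubation: 1 h at RT.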
ERp5 inh: inhibitors of ERp5-driven insulin aggregation, primary screen, biochemical, turbidity, absorbance 650 nm, single point; Protein disulfide-isomerase A6 (Homo sapiens), Q15084; 90 min; inhibition, % at 9.99 µM; 350,000 compounds, 0.05% hits;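 active = mean replicate inhibition above about 25%, with every replicate also reaching it, limit read from the data, passing the limit was not always enough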
Target sequence (Q15084 whole entry, looked up): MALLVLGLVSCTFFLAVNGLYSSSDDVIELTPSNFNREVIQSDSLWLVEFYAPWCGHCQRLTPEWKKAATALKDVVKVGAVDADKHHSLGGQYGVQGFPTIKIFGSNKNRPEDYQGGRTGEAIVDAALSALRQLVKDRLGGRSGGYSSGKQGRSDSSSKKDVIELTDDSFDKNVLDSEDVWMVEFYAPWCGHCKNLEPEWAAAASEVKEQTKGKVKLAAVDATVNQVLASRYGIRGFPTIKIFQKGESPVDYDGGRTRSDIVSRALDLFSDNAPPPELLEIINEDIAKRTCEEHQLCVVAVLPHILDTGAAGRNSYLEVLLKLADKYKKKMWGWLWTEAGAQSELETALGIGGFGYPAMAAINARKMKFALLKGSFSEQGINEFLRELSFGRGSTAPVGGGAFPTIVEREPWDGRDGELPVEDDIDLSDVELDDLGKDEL
PDI inh: inhibitors of human PDI, primary screen, biochemical, turbidity, single point, plate reader. inhibition, % at 10 µM. AID 588391, 2011. 350,000 compounds, 0.052% hits. Protein disulfide-isomerase (Homo sapiens), P07237. PDI insulin aggregation turbidity, A650, 90 min;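 active = mean inhibition across replicates of 30% or more, whatever share of single replicates reach that level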
RAD52 inh: RAD52 DNA annealing inhibitors, primary screen, biochemical, FRET, single point, set 2; DNA repair protein RAD52 homolog (Homo sapiens), P43351; recombinant RAD52 DNA annealing, FRET fluorescence; inhibition, % at 18.7 µM; 360,000 compounds, 0.46% hits; AID 651710, 2012;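 active = every replicate showing at least 50% inhibition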
CAL PDZ FP-2: untagged CAL PDZ binding inhibitors, primary screen, biochemical, fluorescence polarization, HTS. purified CAL PDZ, TMR-peptide fluorescence polarization, 1 h. inhibition, % at 24.9 µM. AID 602252, 2012. Golgi-associated PDZ and coiled-coil motif-containing protein (Homo sapiens), Q9HD26. 300,000 compounds, 0.92% hits;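 active = mean inhibition of at least 30% with at least half of replicates also reaching 30%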
RAD54 inh: inhibitors of human RAD54 branch migration, primary screen, biochemical, fluorescence, single point; DNA repair and recombination protein RAD54-like (Homo sapiens), Q92698; RAD54 Holliday junction branch migration, FAM/BHQ fluorescence; inhibition, % at 10.4 µM; 360,000 compounds, 0.14% hits; AID 602329, 2012;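 active = mean normalized replicate activity at least 40 and at least half of replicates scoring 40 or more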;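 note: inhibitors cause a drop in the FAM fluorescence signal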
A number is an active result; - = inactive; . = no result shown; + = active, no number. This is a sample that favours compounds with a hit; in the whole collection about 1% have one here.

SMILES | CAL PDZ FP-1 | ERp5 inh | PDI inh | RAD52 inh | CAL PDZ FP-2 | RAD54 inh
COc1ccc(NC(=O)CCNC(=O)C2CCN(S(=O)(=O)c3ccc(OC)cc3)CC2)cc1 | - | - | - | - | - | -
CC(=O)Nc1ccc(NC(=O)C(C)OC(=O)c2cc(S(=O)(=O)N3CCOCC3)ccc2Cl)cc1 (centres undefined) | - | - | - | - | - | -
CO[C@@H]1CN(C)C(=O)c2cc(NC(=O)Nc3ccc(Cl)c(Cl)c3)ccc2OC[C@H](C)NC[C@@H]1C | . | . | . | 52.0 | . | -
O=C(CSc1nnc(CNC(=O)c2ccccc2F)o1)NC1CCCC1 | - | - | - | - | 36.9 | -
O=C(CN1CCC(NC(=O)C2CCCCC2)CC1)Nc1ccccc1 | - | - | - | - | . | -
COc1ccc(NC(=O)N(C)C[C@H]2Oc3ccc(NC(=O)Nc4ccc5c(c4)OCO5)cc3C(=O)N([C@@H](C)CO)C[C@@H]2C)cc1 | . | - | . | - | . | -
CC(=O)N1CCc2cc(S(=O)(=O)NCC(=O)NCc3ccc(Cl)cc3)ccc21 | - | - | - | - | + | -
COc1ccccc1S(=O)(=O)N1C[C@H](O)COC[C@H]2O[C@@H](CC(=O)O)CC[C@@H]21 | . | 36 | . | - | . | -
CCN(C(=O)COC(=O)c1ccc([N+](=O)[O-])o1)C1CCCCC1 | - | - | - | - | 125.5 | -
CC(=O)N1CCC(=NNC(=O)c2cc3ccccc3cc2O)CC1 | - | - | - | - | 55.3 | -
COc1ccccc1OCC(O)Cn1nc(C)cc1C (centres undefined) | - | . | - | . | 74.1 | -
O=C(N[C@@H](Cc1c[nH]c2ccccc12)C(=O)O)C1CCN(S(=O)(=O)c2ccc(Cl)cc2)CC1 | - | - | - | - | 32 | -
CO[C@H]1CN(C)C(=O)c2ccc(NC(C)=O)cc2OC[C@H](C)N(C(=O)C2CCOCC2)C[C@H]1C | . | - | . | - | . | -
C[C@@H]1O[C@@H](OC[C@H]2O[C@@H](Oc3cc(O)c4c(=O)cc(-c5ccc(O)c(O)c5)oc4c3)[C@H](O)[C@@H](O)[C@@H]2O)[C@H](O)[C@H](O)[C@H]1O | - | . | - | . | - | -
CC(=O)N1c2ccc(S(=O)(=O)N3CCC(C(=O)NC4CCCCC4)CC3)cc2CC1C (centres undefined) | - | - | - | - | 64 | -
COc1ccc(N/C(N)=N/c2nc(C)cc(C)n2)c(OC)c1 | - | - | - | - | - | .
CCCn1nnnc1SCC(=O)N1CCCC1 | - | . | - | . | 43.5 | -
COc1cccc(CNC(=O)[C@@H]2[C@@H](CO)[C@@H]3Cn4c(ccc(-c5ccncc5)c4=O)[C@@H]3N2C)c1 | . | - | . | - | . | -
COc1ccc(C2c3ccc(O)cc3Oc3ncn(CCN4CCOCC4)c(=N)c32)cc1 (centres undefined) | - | - | - | - | - | -
O=C(N[C@H]1CC[C@@H](CCn2cc(Cc3ccccc3)nn2)O[C@@H]1CO)c1cnccn1 | . | - | . | - | . | -
COc1ccc(COC[C@]23NC(=O)N[C@H](c4ccccc4O2)[C@H]3CO)cc1 | . | - | . | - | . | -
OCCNc1ncnc2c1c(-c1ccccc1)c(-c1ccccc1)n2Cc1ccco1 | - | . | - | . | 66 | -
Oc1ccccc1-c1nnc(SCCN2CCOCC2)n1Cc1ccccc1 | - | . | - | . | 56 | -
CC(Oc1ccc(Cl)cc1C(N)=O)C(=O)N1CCc2ccccc21 (centres undefined) | - | - | - | - | 72.9 | -
C[C@@H]1CN([C@@H](C)CO)S(=O)(=O)c2ccc(C#CC3CC3)cc2O[C@H]1CN(C)C(=O)c1ccncc1 | . | - | . | - | . | -
Cn1c(N)c(C(=O)COC(=O)Cc2ccc(Br)cc2)c(=O)n(C)c1=O | - | - | - | - | - | -
CCOC(=O)c1c(C)[nH]c(C)c1C(=O)COC(=O)C1CC(=O)N(CCc2ccccc2)C1 (centres undefined) | - | - | - | - | 36 | -
O=C(C1=C[C@@H](C2CC2)C[C@@H](OCc2ccc(CO)cc2)O1)N1CCCC1 | . | - | . | - | . | .
